# Bioassay records deposited in PubChem by several laboratories.
# Rows were chosen to be rich in hits. Some 2.8% of all compounds tested hit in one or more screens of this group.
# NPY1 pot ag: NPY-Y1 receptor potentiators or agonists, primary screen, cell-based; Neuropeptide Y receptor type 1 (Homo sapiens), P25929; NPY-Y1 expressing cells, potentiator/agonist activation; activation, % at 3.6 µM; hit rate 0.37% among 220,000; in the data active means activation above about 33%, passing the limit was not always enough;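 further: cells stimulated with NPY at EC10 then isoproterenol at EC100; 0% = low agonist plus stimulus and 100% = saturating agonist plus stimulus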
# NPY Y2 blocker: NPY-Y2 receptor antagonists, primary screen, cell-based | inhibition, % at 2.7 µM | hit rate 0.99% among 140,000 | AID 793, 2007 | NPY-Y2 expressing cells, antagonist mode;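 further: 0% = vehicle with agonist challenge and 100% = reference antagonist with challenge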
# Target sequence (P49146 whole entry, looked up): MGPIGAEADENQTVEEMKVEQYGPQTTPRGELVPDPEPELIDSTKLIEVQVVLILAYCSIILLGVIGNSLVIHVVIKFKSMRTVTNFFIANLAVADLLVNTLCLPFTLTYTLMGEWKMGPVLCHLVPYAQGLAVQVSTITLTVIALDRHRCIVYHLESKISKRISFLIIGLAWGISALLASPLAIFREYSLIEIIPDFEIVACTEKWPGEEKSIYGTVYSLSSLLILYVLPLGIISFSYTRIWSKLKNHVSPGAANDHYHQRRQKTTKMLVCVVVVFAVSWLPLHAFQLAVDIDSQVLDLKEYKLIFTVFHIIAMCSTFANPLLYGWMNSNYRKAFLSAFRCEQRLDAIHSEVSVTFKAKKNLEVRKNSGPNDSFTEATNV
# NPY2 pot ag: NPY-Y2 potentiators or agonists, primary screen, cell-based; Neuropeptide Y receptor type 2 (Homo sapiens), P49146; cells expressing NPY-Y2, potentiator/agonist read-out; activation, % at 3.6 µM; hit rate 0.45% among 220,000; in the data active means activation above about 27%;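 further: cells stimulated with NPY near EC25 plus isoproterenol at EC100; 0% = vehicle plus submaximal agonist and 100% = vehicle plus saturating agonist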
# Rad51 HR inh: human RAD51 strand exchange inhibitors, primary screen, biochemical, fluorescence. hRad51 DNA strand exchange, fluorescence dequenching. inhibition, % at 10 µM. DNA repair protein RAD51 homolog 1 (Homo sapiens), Q06609. hit rate 0.085% among 200,000;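 active means inhibition above 40% at the single screening dose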;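 further: 0% = DMSO control wells and 100% = blanks with heterologous ssDNA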
#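 Test system: preformed human Rad51 ssDNA filaments; also added: Donor/quencher-labelled 47-bp dsDNA substrate; doses: 10 µM final, single point; times: 37 °C 15-min filament assembly, 30-min compound preincubation, 15-min exchange; detection: FRET fluorescence dequenching, excitation 485 nm, emission 520 nm; read-out basis: Fluorescence-based percent inhibition, control- and blank-normalised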
# NPY-Y1 antag: NPY-Y1 receptor antagonists, primary screen, cell-based. HEK293-CNG Y1 cells, membrane potential fluorescence; NPY at EC95, then isoproterenol. inhibition, % at 3.6 µM. hit rate 1% among 200,000;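 active means inhibition above the campaign mean inhibition of all tested compounds plus 3 SD, cut at about 20% in these data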;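 further: 0% = DMSO wells given NPY plus isoproterenol and 100% = isoproterenol alone without NPY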
#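 Material: HEK293 cells co-expressing NPY Y1 receptor and cyclic-nucleotide gated channel. Timing: compound incubation 1 h at room temperature, readout 45 min post-stimulation. Signal: fluorescence, membrane potential probe.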
# Measles CPE: compounds protecting cells from measles virus cytopathic effect, primary screen, measles RdRp inhibitor project, single point, MLSMR library, absorbance; Measles virus-infected cells, CPE protection; protection (pct of control), % at 4 µM; hit rate 1.5% among 140,000; AID 841, 2007; in the data active means protection mostly above about 24%, no sharp cut-off; inactive means mostly below about 26%
# NPY-Y1 ant conf: NPY-Y1 receptor antagonists, retest of hits, confirmation, HEK293-CNG cells, membrane potential fluorescence, triplicate. shares compounds with NPY-Y1 antag. cAMP; NPY challenge against isoproterenol-raised cAMP. inhibition, % at 3.6 µM. hit rate 21% among 1,200; in the data active means inhibition above about 20%;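 further: 0% = vehicle with agonist plus stimulus and 100% = stimulus alone without agonist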
# NPY2 antag ctr: NPY-Y2 receptor antagonists, selectivity check, confirmation, counter-screen for NPY-Y1 antagonist project, HEK293-CNG cells, membrane potential fluorescence, triplicate | shares compounds with NPY-Y1 antag | antagonism; cells given NPY, then isoproterenol | inhibition, % at 3.6 µM | hit rate 28% among 1,200;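 further: 0% = DMSO with agonist challenge and 100% = reference antagonist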
# The depositor's hits bear a star; . = no result shown. Unless noted, no stated cut-off is given here; in the data, active means inhibition above about 17%; inactive means the rest.
SMILES,NPY1 pot ag,NPY Y2 blocker,NPY2 pot ag,Rad51 HR inh,NPY-Y1 antag,Measles CPE,NPY-Y1 ant conf,NPY2 antag ctr
COc1ccc2nc(SC(C(=O)c3ccccc3)c3ccccc3)nc(C)c2c1 (centres undefined),-46,15,-30,9,40*,14,27*,35*
COC(=O)c1c(NC(=O)C2CC(=O)NN2Cc2ccccc2)sc(C)c1C (centres undefined),-33,1,-15,5,5,16,.,.
COc1ccc(CCC(=O)Nc2cccc(S(=O)(=O)N(C)C)c2)cc1OC,-3,1,11,-22,-1,32,.,.
C1=C(c2ccccc2)Nc2ccccc2N=C1c1ccccc1,-19,15,-6,1,25*,25,18,10
COc1ccccc1Cn1c(-c2ccccc2OC)nc2ccccc21,20,8,-10,0,-1,19,.,.
COc1ccc2[nH]cc(CCNC(=O)C3CCCO3)c2c1 (centres undefined),-1,.,11,.,4,.,.,.
CCN(CC)C(=O)CSc1nc2c(sc(=S)n2Cc2ccco2)c(=O)n1-c1ccccc1,2,9,-53,-3,27*,15,3,5
c1cc(CNCCCN2CCOCC2)ccn1,0,1,-9,-1,-3,11,.,.
CC(Oc1ccc(Cl)cc1Cl)C(=O)NCCC1=CCCCC1 (centres undefined),-3,5,-6,.,9,7,.,.
O=C(NC1CCCCCC1)c1cc(-c2ccccn2)nc2ccccc12,-119,.,-72,-3,24*,.,25*,18*
COc1ccc(OC)c(NC(=O)c2ccc(-c3cccs3)cc2)c1,-66,.,-34,22,22*,.,9,10
CN1\C(=C/C=C/C=C/C=[N+](C)C)C(C)(C)c2ccccc21,3,.,-8,-17,151*,.,195*,145*
CCc1ncc(C(=O)c2ccc(OC)cc2)n1C,-14,-2,0,0,29*,3,0,0
Cc1ccc(COC(=O)c2nn(-c3ccccc3)nc2N)cc1,-57,.,-36,4,29*,.,23*,15
CC(C)c1ccc(SCc2noc(C(=O)NCC3CCCO3)c2C(=O)O)cc1 (centres undefined),-14,9,-38,1,24*,15,10,10
CCC(=O)NC(=S)Nc1ccc(NC(=O)c2ccco2)c(OC)c1,-9,-2,7,7,1,12,.,.
CCN(CC)C(=O)/C(=C\c1ccc(Br)cc1)NC(=O)c1ccccc1OC,-35,6,-5,6,23*,4,13,9
COc1cc(/C=C2\SC(=S)N(N3CCOCC3)C2=O)cc(OC)c1OC,9,2,-6,-1,4,15,.,.
Cc1cccc2nc(-c3cccnc3)c(NCCC(C)C)n12,0,.,-7,-4,22*,.,14,10
Cc1ccc(C)c(SCc2noc(C(=O)NCC3CCCO3)c2C(=O)O)c1 (centres undefined),-26,10,-20,-9,21*,4,22*,13
CC(C)(C)C(=O)Nc1nc(=S)ss1,7,0,-14,3,-1,13,.,.
O=C1C=C(NCc2ccc(Cl)c(Cl)c2)C2(CCCCC2)O1,3,15,-6,-6,42*,12,10,7
COc1nc(OC)nc(N2CCC(C(=O)Nc3cccc4ccccc34)CC2)n1,-35,11,-10,-1,35*,21,13,14
Cc1cc2ncn(-c3ncnc4scc(-c5ccccc5)c34)c2cc1C,-25,15,-13,.,31*,29,18,13
CCOc1nc(N2CCOCC2)nc(C)c1[N+](=O)[O-],-10,7,1,.,-6,10,.,.
SMILES,NPY1 pot ag,NPY Y2 blocker,NPY2 pot ag,Rad51 HR inh,NPY-Y1 antag,Measles CPE,NPY-Y1 ant conf,NPY2 antag ctr
NNC(=O)c1cc2cc(OC(F)(F)F)ccc2[nH]1,-7,.,-18,-22,.,.,.,.
N/C(CSc1ccc(Cl)cc1)=N\NC(=O)c1ccncc1,12,.,12,1,1,.,.,.
CC(=O)N1CCCc2cc(S(=O)(=O)N3CCc4ccccc4C3)ccc21,16,2,6,2,-1,6,.,.
COC(=O)C1=CN(CCOC23CC4CC(CC(C4)C2)C3)C=C(C(=O)OC)C1c1ccsc1,-23,.,-39,-4,31*,.,41*,24*
O=C(Nc1ccc2c(c1)OCO2)C1CCN(C(=O)c2ccc(Br)cc2)CC1,-8,.,-20,41*,33*,.,11,9
O=C(/C=C/c1ccccc1)NCCSCc1ccc(Cl)cc1,-43,13,-35,.,21*,3,6,10
COc1cc(/C=N/NC(=O)CCOc2ccccc2C)cc(Br)c1O,-2,.,-4,17,7,.,.,.
CSc1nc(Oc2ccc(F)cc2)c2ccccc2n1,-23,11,-19,-3,23*,8,6,9
N#Cc1c(N2CCN(C(=O)c3ccccc3)CC2)nc(-c2ccccc2)c2c1CCCC2,-18,6,-8,5,27*,5,17,11
Nc1ccccc1C(=O)NNc1ncc(C(F)(F)F)cc1Cl,-80,5,-28,-10,21*,4,5,8
Cc1c(Br)c([N+](=O)[O-])nn1CC(=O)Nc1ccc(C(C)C)cc1,20,.,8,-1,1,.,.,.
Cc1nc(SC(C(=O)c2ccccc2)c2ccccc2)nc2ccccc12 (centres undefined),-15,9,-6,9,6,5,.,.
C=CCNCCCCOc1c(Cl)cc(C)cc1Br,-35,10,-19,-5,21*,6,12,18*
O=C(OCc1cn(-c2ccc(Cl)cc2)nn1)c1ccccc1,-27,8,-14,.,21*,5,10,12
